# Results from ChEMBL document CHEMBL2429791, “Preparation of asymmetric urea derivatives that target prostate-specific membrane antigen for SPECT imaging” (J Med Chem, 2013).
# Experiments:
# Kidney [1] = experiment: Drug excretion in C.B.-17/Icr […] Jcl mouse kidney xenografted with human LNCAP and PC3 cells at 25.9 MBq, iv; format: ADME, organism-based; conditions: in vivo
# Nucleic Acid [2] = experiment: Ratio of drug level in human PC3 cells xenografted in C.B.-17/Icr +/+ Jcl mouse to muscle of C.B.-17/Icr +/+ Jcl mouse xenografted with human LNCAP and PC3 cells at 25.9 MBq, iv after 6 hrs; format: ADME, organism-based; conditions: in vivo
# Outline: (§1)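 Mice (22–24 g) carried PC-3 (right shoulder) and LNCaP (left shoulder) tumors, raised by injecting 1–5 × 10⁶ cells in 1:1 PBS/Matrigel and used at about 5–10 mm diameter. [¹²⁵I]-tracer was given via the tail vein, n=4 per time point, and mice were decapitated at 2 min, 30 min, 1, 3 or 6 h. Tissues were weighed and γ-counted as %ID/g. Tumor/blood and tumor/muscle ratios were taken from %ID/g, mean ± SD.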
# PC-3 [3] = experiment: Biodistribution in PC3 cells in C.B.-17/Icr +/+ Jcl mouse xenografted with human LNCAP and PC3 cells at 25.9 MBq, iv after 6 hrs; format: ADME, organism-based; conditions: in vivo
# Outline: (§2)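 ¹²⁵I-labelled tracer given iv by tail vein to mice (22–24 g) bearing LNCaP (left shoulder) and PC-3 (right shoulder) xenografts of about 5–10 mm, grown from 1–5 × 10⁶ cells in 1:1 Matrigel. n=4 per time point; decapitated at 2 min, 30 min, 1, 3, 6 h. Tissues weighed and counted; uptake as %ID/g, mean ± SD.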
# Heart = experiment: Biodistribution in heart of C.B.-17/Icr +/+ Jcl mouse xenografted with human LNCAP and PC3 cells at 25.9 MBq, iv after 6 hrs; format: ADME, organism-based; conditions: in vivo; outline: as §2
# Spleen [4] = experiment: Biodistribution in spleen of C.B.-17/Icr +/+ Jcl mouse xenografted with human LNCAP and PC3 cells at 25.9 MBq, iv after 6 hrs; format: ADME, organism-based; conditions: in vivo
# Outline: (§3)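 Radioiodinated (¹²⁵I) tracer given by tail-vein injection to mice bearing LNCaP (left shoulder) and PC-3 (right shoulder) xenografts, 22–24 g, grown to about 5–10 mm. Groups of n=4 were decapitated at 2 min, 30 min, 1 h, 3 h or 6 h. Tissues were weighed and counted, and uptake was expressed as %ID/g (mean ± SD).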
# Liver = experiment: Biodistribution in liver of C.B.-17/Icr […] Jcl mouse xenografted with human LNCAP and PC3 cells at 25.9 MBq, iv after 6 hrs; format: ADME, organism-based; conditions: in vivo; outline: as §2
# Blood = experiment: Biodistribution in blood of C.B.-17/Icr +/+ Jcl mouse xenografted with human LNCAP and PC3 cells at 25.9 MBq, iv after 6 hrs; format: ADME, organism-based; conditions: in vivo; outline: as §2
# Nucleic Acid [5] = experiment: Ratio of drug level in human PC3 cells xenografted in C.B.-17/Icr +/+ Jcl mouse to muscle of C.B.-17/Icr +/+ Jcl mouse xenografted with human LNCAP and PC3 cells at 25.9 MBq, iv after 3 hrs; format: ADME, organism-based; conditions: in vivo; outline: as §1
# Nucleic Acid [6] = experiment: Ratio of drug level in human LNCAP cells to human PC3 cells xenografted in C.B.-17/Icr […] Jcl mouse at 25.9 MBq, iv after 3 hrs; format: ADME, organism-based; conditions: in vivo
# Thyroid gland = experiment: Biodistribution in thyroid of C.B.-17/Icr +/+ Jcl mouse xenografted with human LNCAP and PC3 cells at 25.9 MBq, iv after 3 hrs; format: ADME, organism-based; conditions: in vivo; outline: as §3
# Kidney [7] = experiment: Biodistribution in kidney of C.B.-17/Icr […] Jcl mouse xenografted with human LNCAP and PC3 cells at 25.9 MBq, iv after 3 hrs; format: ADME, organism-based; conditions: in vivo; outline: as §2
# Intestine [8] = experiment: Biodistribution in intestine of C.B.-17/Icr +/+ Jcl mouse xenografted with human LNCAP and PC3 cells at 25.9 MBq, iv after 3 hrs; format: ADME, organism-based; conditions: in vivo; outline: as §2
# Stomach = experiment: Biodistribution in stomach of C.B.-17/Icr +/+ Jcl mouse xenografted with human LNCAP and PC3 cells at 25.9 MBq, iv after 3 hrs; format: ADME, organism-based; conditions: in vivo; outline: as §3
# Nucleic Acid [9] = experiment: Ratio of drug level in human LNCAP cells to human PC3 cells xenografted in C.B.-17/Icr […] Jcl mouse at 25.9 MBq, iv after 1 hr; format: ADME, organism-based; conditions: in vivo
# PC-3 [10] = experiment: Biodistribution in PC3 cells in C.B.-17/Icr +/+ Jcl mouse xenografted with human LNCAP and PC3 cells at 25.9 MBq, iv after 1 hr; format: ADME, organism-based; conditions: in vivo; outline: as §2
# LNCaP = experiment: Biodistribution in LNCAP cells in C.B.-17/Icr +/+ Jcl mouse xenografted with human LNCAP and PC3 cells at 25.9 MBq, iv after 1 hr; format: ADME, organism-based; conditions: in vivo; outline: as §2
# Lung [11] = experiment: Biodistribution in lung of C.B.-17/Icr +/+ Jcl mouse xenografted with human LNCAP and PC3 cells at 25.9 MBq, iv after 1 hr; format: ADME, organism-based; conditions: in vivo; outline: as §3
# [12] = Ratio of drug level in human LNCAP cells xenografted in C.B.-17/Icr +/+ Jcl mouse to blood of C.B.-17/Icr +/+ Jcl mouse xenografted with human LNCAP and PC3 cells at 25.9 MBq, iv after 30 mins; format: ADME, organism-based; conditions: LNCAP tumour xenograft relative to blood
# Outline: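 Tumor-to-blood and tumor-to-muscle ratios were calculated from %ID/g values in ¹²⁵I-tracer biodistribution in LNCaP/PC-3 xenografted mice. Tail-vein dosing, n=4 per time point, sacrifice at 2 min, 30 min, 1, 3 or 6 h.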
# Spleen [13] = experiment: Biodistribution in spleen of C.B.-17/Icr scid/scid Jcl mouse xenografted with human LNCAP and PC3 cells at 25.9 MBq, iv after 30 mins in presence of 2-PMPA; format: ADME, organism-based; conditions: in vivo, 0.5 h
# Outline: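 Blocking study: the ¹²⁵I tracer was coinjected via the tail vein with 2-PMPA (50 mg/kg) into LNCaP/PC-3 tumor-bearing mice, 22–24 g. Mice were decapitated 30 min after injection. Tissues were weighed and counted, giving %ID/g.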
# Muscle tissue = experiment: Biodistribution in muscle of C.B.-17/Icr +/+ Jcl mouse xenografted with human LNCAP and PC3 cells at 25.9 MBq, iv after 30 mins; format: ADME, organism-based; conditions: in vivo, 0.5 h; outline: as §3
# Spleen [14] = experiment: Biodistribution in spleen of C.B.-17/Icr +/+ Jcl mouse xenografted with human LNCAP and PC3 cells at 25.9 MBq, iv after 30 mins; format: ADME, organism-based; conditions: in vivo, 0.5 h; outline: as §3
# Lung [15] = experiment: Biodistribution in lung of C.B.-17/Icr +/+ Jcl mouse xenografted with human LNCAP and PC3 cells at 25.9 MBq, iv after 2 mins; format: ADME, organism-based; conditions: in vivo; outline: as §3
# Spleen [16] = experiment: Biodistribution in spleen of C.B.-17/Icr +/+ Jcl mouse xenografted with human LNCAP and PC3 cells at 25.9 MBq, iv after 2 mins; format: ADME, organism-based; conditions: in vivo; outline: as §3
# Intestine [17] = experiment: Biodistribution in intestine of C.B.-17/Icr +/+ Jcl mouse xenografted with human LNCAP and PC3 cells at 25.9 MBq, iv after 2 mins; format: ADME, organism-based; conditions: in vivo; outline: as §2
# Serum = experiment: Drug degradation in C.B.-17/Icr +/+ Jcl mouse serum after 6 hrs; format: ADME, cell-free
# Outline: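 Serum came from heart blood of isoflurane-anesthetized male C.B.-17/Icr +/+ mice (20–22 g), centrifuged at 1,500 × g and stored at −80 °C. ¹²⁵I tracer was incubated in serum at 37 °C, then methanol was added. The sample was centrifuged at 5,000 × g, passed through a 0.45 μm filter, and analyzed by radio-HPLC for intact tracer versus degradation peaks.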
smiles,measurement,setting,value
O=C(O)CC[C@H](NC(=O)N[C@@H](CSC1CC(=O)N(CCCC[C@H](NC(=O)CNC(=O)c2cccc([125I])c2)C(=O)O)C1=O)C(=O)O)C(=O)O (stereo not given in full),Drug excretion,Kidney [1],Active
same,Ratio,Nucleic Acid [2],2.1
same,Drug uptake,PC-3 [3],0.2 % ID/g
same,Drug uptake,Heart,0.4 % ID/g
same,Drug uptake,Spleen [4],9.7 % ID/g
same,Drug uptake,Liver,4.5 % ID/g
same,Drug uptake,Blood,0.5 % ID/g
same,Ratio,Nucleic Acid [5],1.5
same,Ratio,Nucleic Acid [6],33.9
same,Drug uptake,Thyroid gland,0.01 %ID
same,Drug uptake,Kidney [7],110 % ID/g
same,Drug uptake,Intestine [8],5.8 % ID/g
same,Drug uptake,Stomach,1 %ID
same,Ratio,Nucleic Acid [9],9.6
same,Drug uptake,PC-3 [10],0.7 % ID/g
same,Drug uptake,LNCaP,7 % ID/g
same,Drug uptake,Lung [11],2.5 % ID/g
same,Kp at 0.5 h,[12],7.2
same,Drug uptake,Spleen [13],Not Active
same,Drug uptake,Muscle tissue,0.6 % ID/g
same,Drug uptake,Spleen [14],43.3 % ID/g
same,Drug uptake,Lung [15],6.8 % ID/g
same,Drug uptake,Spleen [16],12.5 % ID/g
same,Drug uptake,Intestine [17],3.6 % ID/g
same,Stability,Serum,Stable
